Screening data: PubChem, several laboratories
This is a sample that favours compounds with a hit; in the whole collection about 3.7% have one here.
UPR XBP1 act – activators of adaptive XBP1 UPR arm, primary screen, cell-based, CHO-XBP1 luciferase reporter, luminescence, uHTS; IRE1-XBP1 UPR activation; percent of tunicamycin response, DMSO as zero; activation, % at 20 µM; 330,000 compounds, 0.33% hits;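 active means versus positive control, 20 µM dose yields 30% or more activation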;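 further: 100% = tunicamycin at 10 µg/mL and 0% = DMSO only wells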
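Test system: CHO-XBP1 luciferase reporter cells | Buffer or medium: Serum-containing F12 medium, 10% FBS | Schedule: 6 h compound exposure at 37 °C, 5% CO2 | Detection: Steady-Glo luciferase glow luminescence, 10 min after reagent addition | Read-out basis: Activation, % of tunicamycin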
Dynein cargo inh – inhibitors of GR-EGFP nuclear translocation, primary screen, dynein cargo transport inhibitor project, imaging, high-content, 3617.4 mouse cells | test concentration mostly 20 µM; stimulated with dexamethasone, 1 µM; active compounds read low | z-score, hits read low | 220,000 compounds, 0.47% hits;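 active means plate z-score of nuclear minus cytoplasmic receptor signal below a set negative limit, without overly bright fluorescence or cell loss, cut at about -3.5 in these data, passing the limit was not always enough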;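 further: z-score of nuclear minus cytoplasmic ring GR-EGFP intensity difference per well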
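Also added – dexamethasone, 1.0 µM final · Buffer or medium – tet-free, stripped-serum medium · Schedule – induction 48 h, compound 1 h, agonist 30 min · Detection – formaldehyde fixation, Hoechst nuclear stain, 10x automated fluorescence imaging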
B2AR ag – beta2AR agonists driving receptor internalization, primary screen, cell-based, FAP fluorogen, flow cytometry; Beta-2 adrenergic receptor (Homo sapiens), P07550; Am2.2-beta2AR cells; response, % (no concentration beside the values); 340,000 compounds, 0.43% hits; AID 504454, 2011;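 active means response above a set limit, near 3 SD of response in nonfluorescent compounds, cut at about 42% in these data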
MDM2 E3 inh – MDM2-luciferase reporter signal enhancers, primary screen, MDM2 E3 ligase inhibitor project, cell-based, luminescence, 1536-well; E3 ubiquitin-protein ligase Mdm2 (Homo sapiens), Q00987; cell-based MDM2 ubiquitination luciferase reporter, 2 h; 0 = plate control, 100 = twice control, blank-subtracted; signal enhancement, % at 5 µM; 210,000 compounds, 0.11% hits; AID 1230, 2008;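 active means signal enhancement of 30% or more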;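 further: luminescence tracks abundance of the self-degrading MDM2-luciferase fusion protein; higher signal means inhibition of MDM2 E3 ligase activity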
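Test system: stable mammalian line carrying autodegrading MDM2–luciferase fusion reporter; quantity: 2000 cells in each well; times: 4 h cell settling then 2 h compound exposure, 37 °C; detection: luminescence with SteadyLite reagent, 15 min at room temperature; evaluation: percent signal gain over controls, blank-subtracted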
UPR CHOP act – activators of apoptotic CHOP UPR arm, primary screen, cell-based, CHO-CHOP luciferase reporter, luminescence, uHTS; UPR activation; percent of tunicamycin response over DMSO baseline; activation, % at 10 µM; 330,000 compounds, 0.34% hits; AID 449763, 2010;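 active means at 10 µM dose, activation of 40% or more, normalized to positive control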;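 further: 100% = tunicamycin at 10 µg/mL and 0% = DMSO alone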
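System: CHO-CHOP luciferase reporter cell line; amount: 500 cells/well; buffer or medium: F12 medium containing 10% fetal bovine serum; incubation: 6 h compound exposure at 37 °C after overnight seeding; measured by: luciferase luminescence after 10 min with Steady-Glo reagent; evaluation: % reporter activation, DMSO baseline versus tunicamycin full activation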
Mdm2 MdmX PPI – inhibitors of human Mdm2-MdmX association, primary screen, cell-based, luminescence, split luciferase, SaOS-2, uHTS | 330,000 compounds, 3% hits | AID 485346, 2010 | inhibition, % at 8 µM | SaOS-2 split-luciferase Mdm2/MdmX complementation;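 active means inhibition of at least 50% at 8 µM in the primary screen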
Target sequence (O15151 whole entry, looked up): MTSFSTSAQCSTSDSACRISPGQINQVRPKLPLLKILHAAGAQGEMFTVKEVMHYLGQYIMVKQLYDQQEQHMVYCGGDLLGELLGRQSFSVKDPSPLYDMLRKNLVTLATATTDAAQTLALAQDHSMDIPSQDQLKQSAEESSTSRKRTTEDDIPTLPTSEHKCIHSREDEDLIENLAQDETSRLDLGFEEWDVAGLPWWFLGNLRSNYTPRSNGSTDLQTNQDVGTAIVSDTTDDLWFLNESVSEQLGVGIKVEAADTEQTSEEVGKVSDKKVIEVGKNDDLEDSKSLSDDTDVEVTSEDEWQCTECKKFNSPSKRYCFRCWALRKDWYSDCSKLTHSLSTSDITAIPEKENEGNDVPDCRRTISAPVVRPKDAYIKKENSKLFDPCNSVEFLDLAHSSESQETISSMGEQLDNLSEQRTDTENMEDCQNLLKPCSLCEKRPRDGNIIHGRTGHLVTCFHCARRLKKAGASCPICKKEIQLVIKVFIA
Target sequence (Q00987 whole entry, looked up): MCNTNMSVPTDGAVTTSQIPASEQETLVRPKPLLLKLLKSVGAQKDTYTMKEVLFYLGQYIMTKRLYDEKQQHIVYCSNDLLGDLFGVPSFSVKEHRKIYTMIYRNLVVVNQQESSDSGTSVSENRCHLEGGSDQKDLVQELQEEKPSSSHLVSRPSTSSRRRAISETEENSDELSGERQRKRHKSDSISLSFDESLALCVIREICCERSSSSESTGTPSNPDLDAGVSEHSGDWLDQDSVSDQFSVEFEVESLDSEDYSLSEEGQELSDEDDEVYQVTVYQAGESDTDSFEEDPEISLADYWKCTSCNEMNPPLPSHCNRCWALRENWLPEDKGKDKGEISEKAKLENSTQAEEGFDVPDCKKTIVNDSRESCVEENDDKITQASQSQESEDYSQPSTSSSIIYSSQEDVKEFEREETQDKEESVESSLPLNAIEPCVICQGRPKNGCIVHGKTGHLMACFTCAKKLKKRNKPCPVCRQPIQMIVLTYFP
Mdm2-MdmX conf – Mdm2-MdmX complex disruptors, retested hits, confirmation, luminescence, single concentration | inhibition, % at 8 µM | Mdm2-MdmX binding, luminescent assay | 10,000 compounds, 55% hits | AID 489028, 2010 | shares compounds with Mdm2 MdmX PPI; in the data active means inhibition above about 40%
FLuc counter – full-length luciferase signal inhibition, confirmation, counter-screen for Mdm2/MdmX interaction inhibitor project, cell-based, single concentration, SaOS-2 | 6,200 compounds, 77% hits | inhibition, % at 8 µM | shares compounds with Mdm2 MdmX PPI | SaOS-2 full-length luciferase counterscreen, luminescence;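 active means mean inhibition at 8 µM reaching about 37%, which flags the compound as non-specific, limit read from the data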;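 further: p53-null SaOS-2 cells with luciferase driven by a doxycycline-inducible promoter; compound on cells about two nights before reading with doxycycline added after day one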
The depositor's hits bear a star; · = no result shown.

SMILES	UPR XBP1 act	Dynein cargo inh	B2AR ag	MDM2 E3 inh	UPR CHOP act	Mdm2 MdmX PPI	Mdm2-MdmX conf	others
CCCCC(=NCCc1c(C)[nH]c2ccc(OC)cc12)C1=C(O)CC(c2ccccc2)CC1=O (centres undefined)	10	-0.53	27	-2	1	60*	54*	FLuc counter=66*
CCOC(=O)c1ccc(S(=O)(=O)N2CCN(C(=O)C3CSC4(C)CCC(=O)N34)CC2)cc1 (centres undefined)	-2	·	2	·	0	14	·
O=C(O)C1CCN(C(=O)c2ccccc2N2C(=O)[C@@H]3Cc4c([nH]c5ccccc45)C(c4cccc(Cl)c4)N3C2=O)CC1 (some centres undefined)	-2	·	-3	·	-1	5	·
COc1ccc(NS(=O)(=O)c2ccc(N3CCOCC3)c(NC(=O)c3ccccc3Cl)c2)cc1	-3	2.4	3	9	1	-9	·
Cc1ccccc1NC(=O)c1nc(S(C)(=O)=O)ncc1Cl	-11	·	6	·	17	39	·
CCC(=O)c1ccc2c(c1)OCCO2	-4	0.81	3	-4	2	-11	·
CCN(CC)CCNC(=O)c1ccc(NC(=O)C2CCN(c3ncnc4sc(C)c(C)c34)CC2)cc1	-1	·	22	·	-1	91*	61*	FLuc counter=22
O=C(c1cn(-c2ccccc2)nc1-c1ccc(F)cc1)N1CCCCC1	0	-0.77	-25	-9	-2	-3	·
COc1cccc2[nH]c3ccccc3c(=O)c12	-4	·	-5	·	-1	23	·
COC(=O)N1CCc2c(sc(NC(=O)C3=COCCO3)c2C#N)C1	1	·	-26	·	4	56*	75*	FLuc counter=66*
Cc1onc(-c2ccccc2)c1C(=O)Nc1nnc(C(C)C)s1	-8	·	5	·	1	17	·
CCOC(=O)C(=O)NCc1ccc(/C=C2/N=C(C)C(C(=O)OCC)=C2O)o1	-2	-0.56	-3	0	-1	15	·
COCCCN1CCN(C2Cc3ccccc3Sc3ccc(Cl)cc32)CC1 (centres undefined)	-1	0.79	15	-12	0	43	·
COC(=O)CCC(=O)c1oc2ccccc2c1NC(=O)CCCN1C(=O)c2ccccc2C1=O	-4	-0.7	2	-6	-3	12	·
Cc1ccc(NC(=O)Cn2nnc(C(=O)Nc3ccc(F)c(Cl)c3)c2N)cc1	-4	·	3	·	3	17	·
CN1CCN(CCCNC(=O)c2cc3c(-c4ccc(Cl)cc4)nn(C)c3s2)CC1	-3	-0.82	11	-6	-1	68*	31
Nc1c(S(=O)(=O)c2cccc(Cl)c2)c2nc3ccccc3nc2n1/N=C/c1ccc(O)c(O)c1	12	2.5	·	5	16	84*	35
C[C@@]12CCC=C[C@H]1[C@H](c1ccc3ccccc3c1Br)N(Cc1ccccc1)C2=O	-4	-1.7	5	3	4	50*	9
CC(=O)c1ccc(-c2ccc([C@H]3[C@H]4C=CC[C@@H](C)[C@@H]4C(=O)N3Cc3ccccc3)c(F)c2)cc1	2	-0.63	-1	23	1	56*	11
O=c1oc2ccccc2c(O)c1/C=N/c1ncccn1	-1	·	4	·	0	19	·
Clc1ccc(Cn2ncc3c(NCc4ccccc4)ncnc32)c(Cl)c1	3	-0.23	·	-2	0	69*	69*	FLuc counter=39*
COc1ccc(CCn2c(=N)c(C(=O)NCc3ccco3)cc3c(=O)n4ccccc4nc32)cc1OC	·	·	16	·	·	·	·
Cc1nc2c(-c3ccc(F)cc3)cnn2c(N)c1-c1ccccc1	-9	·	1	·	-6	91*	87*	FLuc counter=110*
CCOC(=O)C1=CC[C@H]2c3c(c4ccccc4n3C)C(=O)C1N2C(=O)OC(C)(C)C	-2	·	-7	·	4	-1	·
CCCN1CCN(C(=O)C2CCN(S(=O)(=O)c3c(C)noc3/C=C/c3ccc(C)cc3)CC2)CC1	7	·	25	·	2	58*	15
SMILES	UPR XBP1 act	Dynein cargo inh	B2AR ag	MDM2 E3 inh	UPR CHOP act	Mdm2 MdmX PPI	Mdm2-MdmX conf	others
CC(C)CC[n+]1ccccc1/C=C/c1ccc(N(C)C)cc1	3	·	-231	·	7	80*	74*	FLuc counter=27
CCOC(=O)c1c(C)[nH]c(C)c1C(=O)COC(=O)Cc1ccc(OC)c(OC)c1	-3	·	1	·	1	2	·
CC1=Nc2cc(C(=O)NCCCOC(C)C)ccc2Sc2ccccc21	1	0.47	-19	-15	-1	49	·
C#CCOCCOCCOCCNc1nc(N2CCN(C(=O)C(Cc3cc4ccccc4[nH]3)n3cc(C(N)Cc4ccc(O)cc4)nn3)CC2)nc(N2CCN(C(=O)C(Cc3cc4ccccc4[nH]3)n3cc(C(N)Cc4ccc(O)cc4)nn3)CC2)n1 (centres undefined)	·	0.67	·	·	·	·	·
CN1CCN(C(c2ccc(Br)cc2)c2cc(Cl)c3cccnc3c2O)CC1 (centres undefined)	12	·	38	·	29	80*	62*	FLuc counter=48*
Cc1nn(-c2ccccc2)c(N2CCCC2)c1/C=N/NC(=O)c1cc(-c2cccs2)nc2ccccc12	-2	-0.17	1	-10	0	31	·
Cc1ccc(/C=C2/Sc3ccc(C(=O)NCCN4CCOCC4)cc3NC2=O)cc1	6	·	11	·	3	28	·
CCC(=O)N/C(N)=N/c1nc(C)c2cc(C)c(C)cc2n1	-1	-0.3	-6	-8	4	74*	57*	FLuc counter=69*
O=C(NC(=C(Cl)Cl)S(=O)(=O)c1ccc(Cl)cc1)c1ccccc1	2	0.77	5	10	13	62*	58*	FLuc counter=13
O=C(Nc1nc2ccccc2s1)c1cc(-c2ccco2)nc2ccccc12	-1	-0.064	3	-16	1	66*	45*	FLuc counter=55*
COc1ccc(CN2CCN(CC(O)Cn3c4ccccc4c4ccccc43)CC2)cc1 (centres undefined)	4	-1.1	24	4	-1	66*	35	FLuc counter=79*
